# Data published in publication PMC3579501 (Transplantation, 2011).
# Where “and” joins values, the source holds several entries; their conditions need not be identical. Equal entries are not always repeated. Where two headings read alike, the source gives them in different places. Marks after values point to notes of the source that are not given here.
# Tests used:
# [1] = cited from earlier work
# [2] = CYP3A5*3/*3 compared to *1/*1 or *1/*3; cited from earlier work
# [3] = format: in vivo, human
# How it was run: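 Log of trough (ng/mL) divided by total daily dose (mg/kg), from up to 24 troughs per patient over 6 months, fitted by general linear model. Time posttransplant (1–24) was categorical, with a covariance structure for repeated measures. Clinical factors were retained at backward-selection F-test p<0.15. Variants were tested one at a time (additive model, Toeplitz covariance), adjusted for center and retained factors. Significance was set at FDR 20%, effective m=2110.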
# [4] = format: in vivo, human; remark: listed apart in the source
# How it was run: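 Uses the first log-transformed dose-normalized trough, taken within 4 days posttransplant. Variants and clinical factors were analysed by multiple linear regression with stepwise variable selection. Effect estimates and standard errors were taken from the final model. Age was mean-centered at 50.2 years. Center p-value is from the overall F-test.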
# [5] = format: in vivo, human; remark: listed apart in the source
# How it was run: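 Adult kidney or kidney-pancreas recipients on tacrolimus with mycophenolate and steroids, with or without induction. Whole-blood troughs were drawn before an oral dose: two per week in weeks 1–8 and two per month in months 3–6. Measurement was mostly by LC-MS. Doses were adjusted to center targets, generally 8–12 ng/mL (months 0–3) and 6–10 ng/mL (months 4–6). Dose-normalized trough = trough/daily dose (mg/kg). AA and non-AA were compared by Wilcoxon-Mann-Whitney.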
# CYP3A5 = conditions: cited from earlier work
# [6] = African American (n=144), over the first 6 months
# [7] = nonAfrican American (n=551), over the first 6 months
smiles,measurement,setting,value
"C=CC[C@@H]1/C=C(\C)C[C@H](C)C[C@H](OC)[C@H]2O[C@@](O)(C(=O)C(=O)N3CCCC[C@H]3C(=O)O[C@H](/C(C)=C/[C@@H]3CC[C@@H](O)[C@H](OC)C3)[C@H](C)[C@@H](O)CC1=O)[C@H](C)C[C@@H]2OC [tacrolimus, Tacrolimus]",Subjects achieving the trough target,[1]; control group,29.1%
same,Subjects achieving the trough target,[1]; genotype adapted dosing,43.2%
same,"Intersubject pharmacokinetic variability in area under the curve, higher",[2],41.1%
same,Reduction in log transformed dose-normalized trough,[3]; AA race relative to non-AAs,0.04
same,Increase in dose-normalized trough,"[3]; CYP3A4 (rs7801671, rs12114000, rs2687117), CYP3A7 (rs2687080, rs776740), CYP3A5 (rs10264272) variants, adjusted for rs776746",20–32%
same,Increase in log transformed dose-normalized troughs,[3]; calcium channel blocker (CCB) use,0.03
same,Increase in log transformed dose-normalized troughs,[3]; diabetes,0.12
same,Increase in log transformed dose-normalized troughs,[3]; male gender,0.17
same,Reduction in log transformed dose-normalized troughs,"[3]; one A allele (CYP3A5*1, rs776746)",36%
same,Effect on log transformed dose-normalized troughs (estimate ± SE),"[3]; one A allele (CYP3A5*1, rs776746), adjusted for clinical factors",−0.44±0.03
same,Increase in log transformed dose-normalized troughs,"[3]; one allele of CYP3A4 (rs7801671, rs12114000, rs2687117), CYP3A7 (rs2687080, rs776740), CYP3A5 (rs10264272) variants, adjusted for rs776746",0.18–0.28
same,Reduction in log transformed dose-normalized troughs,"[3]; two A alleles (CYP3A5*1, rs776746)",59%
same,Effect on log transformed dose-normalized first trough (Estimate ± SE),"[4]; African American subjects only, Diabetes",0.45 ± 0.12
same,Effect on log transformed dose-normalized first trough (Estimate ± SE),"[4]; African American subjects only, rs776746 (CYP3A5)",−0.25 ± 0.08
same,Effect on log transformed dose-normalized first trough (Estimate ± SE),"[4]; African American subjects only, rs2072374 (CNAP1)",−0.45 ± 0.17
same,Effect on log transformed dose-normalized first trough (Estimate ± SE),"[4]; African American subjects only, rs2239393 (COMT)",−0.19 ± 0.08
same,Effect on log transformed dose-normalized first trough (Estimate ± SE),"[4]; African American subjects only, rs2280789 (CCL5)",0.23 ± 0.10
same,Effect on log transformed dose-normalized first trough (Estimate ± SE),"[4]; African American subjects only, rs2288648 (FASTK)",−0.41 ± 0.17
same,Effect on log transformed dose-normalized first trough (Estimate ± SE),"[4]; African American subjects only, rs3136228 (MSH6)",−0.20 ± 0.08
same,Effect on log transformed dose-normalized first trough (Estimate ± SE),"[4]; African American subjects only, rs12114000 (CYP3A4)",0.38 ± 0.11
same,Effect on log transformed dose-normalized first trough (Estimate ± SE),"[4]; Non-African American subjects only, Age in years, mean-centered at 50.2 years",0.010 ± 0.002
same,Effect on log transformed dose-normalized first trough (Estimate ± SE),"[4]; Non-African American subjects only, Diabetes",0.21 ± 0.06
same,Effect on log transformed dose-normalized first trough (Estimate ± SE),"[4]; Non-African American subjects only, rs4926 (SERPING1)",−0.12 ± 0.04
same,Effect on log transformed dose-normalized first trough (Estimate ± SE),"[4]; Non-African American subjects only, rs17567 (EPS15)",0.12 ± 0.05
same,Effect on log transformed dose-normalized first trough (Estimate ± SE),"[4]; Non-African American subjects only, rs776746 (CYP3A5)",−0.31 ± 0.07
same,Effect on log transformed dose-normalized first trough (Estimate ± SE),"[4]; Non-African American subjects only, rs1800822 (FMO3)",0.20 ± 0.09
same,Effect on log transformed dose-normalized first trough (Estimate ± SE),"[4]; Non-African American subjects only, rs2239393 (COMT)",−0.07 ± 0.04
same,Effect on log transformed dose-normalized first trough (Estimate ± SE),"[4]; Non-African American subjects only, rs2608555 (GAN)",0.17 ± 0.04
same,Effect on log transformed dose-normalized first trough (Estimate ± SE),"[4]; Non-African American subjects only, rs3135506 (APOA5)",−0.23 ± 0.08
same,Effect on log transformed dose-normalized first trough (Estimate ± SE),"[4]; Non-African American subjects only, rs3734354 (SIM1)",0.20 ± 0.06
same,Effect on log transformed dose-normalized first trough (Estimate ± SE),"[4]; all subjects model, Age in years, mean-centered at 50.2 years",0.008 ± 0.002
same,Effect on log transformed dose-normalized first trough (Estimate ± SE),"[4]; all subjects model, Diabetes",0.23 ± 0.05
same,Effect on log transformed dose-normalized first trough (Estimate ± SE),"[4]; all subjects model, rs3448 (GPX1)",0.07 ± 0.04
same,Effect on log transformed dose-normalized first trough (Estimate ± SE),"[4]; all subjects model, rs4926 (SERPING1)",−0.09 ± 0.04
same,Effect on log transformed dose-normalized first trough (Estimate ± SE),"[4]; all subjects model, rs13321 (TNC)",0.06 ± 0.04
same,Effect on log transformed dose-normalized first trough (Estimate ± SE),"[4]; all subjects model, rs17567 (EPS15)",0.10 ± 0.04
same,Effect on log transformed dose-normalized first trough (Estimate ± SE),"[4]; all subjects model, rs776746 (CYP3A5)",−0.33 ± 0.05
same,Effect on log transformed dose-normalized first trough (Estimate ± SE),"[4]; all subjects model, rs2072374 (CNAP1)",−0.08 ± 0.04
same,Effect on log transformed dose-normalized first trough (Estimate ± SE),"[4]; all subjects model, rs2239393 (COMT)",−0.28 ± 0.08
same,Effect on log transformed dose-normalized first trough (Estimate ± SE),"[4]; all subjects model, rs2608555 (GAN)",0.15 ± 0.04
same,Effect on log transformed dose-normalized first trough (Estimate ± SE),"[4]; all subjects model, rs2687117 (CYP3A4)",0.26 ± 0.08
same,Effect on log transformed dose-normalized first trough (Estimate ± SE),"[4]; all subjects model, rs3135506 (APOA5)",−0.23 ± 0.07
same,Effect on log transformed dose-normalized first trough (Estimate ± SE),"[4]; all subjects model, rs3734354 (SIM1)",0.19 ± 0.06
same,Effect on log transformed dose-normalized first trough (Estimate ± SE),"[4]; all subjects model, rs4646312 (COMT)",0.22 ± 0.08
same,Median trough,"[5]; AAs, remained despite 60% higher doses (Figure 1)",< 8 ng/mL
same,"Trough concentration, median (interquartile range)",[5]; [6],6.2 (4.4–8.4) ^d ng/mL
same,"Trough dose-normalized, median (interquartile range)",[5]; [6],68.3 (46.1–103.6) ^d ng/ml per mg/kg/day
same,Subjects with first trough <8 ng/mL,[5]; African Americans,96.6%
same,"First trough concentration (week one posttransplant), median (interquartile range)","[5]; African Americans, daily dose 4.0 (4.0–5.0) mg/day",2.1 (1.2–3.5) ng/mL
same,"Dose-normalized trough, median (interquartile range)",[5]; CYP3A5*1/*1 genotype,54.3(37.9–80.3) ng/mL per mg/kg
same,"Trough concentration, median (interquartile range)",[5]; CYP3A5 *1/*1 genotype (rs776746),5.8(4.1–7.9) ng/mL
same,"Dose-normalized trough, median (interquartile range)",[5]; CYP3A5 *1/*3 genotype,77.8(53.1–114.6) ng/mL per mg/kg
same,"Trough concentration, median (interquartile range)",[5]; CYP3A5 *1/*3 genotype (rs776746),7.1(5.1–9.3) ng/mL
same,"Dose-normalized trough, median (interquartile range)",[5]; CYP3A5 *3/*3 genotype,141.1(91.7–214.5) ng/mL per mg/kg
same,"Trough concentration, median (interquartile range)",[5]; CYP3A5 *3/*3 genotype (rs776746),8.4(6.5–10.5) ng/mL
same,"Trough dose-normalized, median (interquartile range)","[5]; all subjects (n=695), over the first 6 months",116.5 (70.7–186.3) ng/ml per mg/kg/day
same,"Trough concentration, median (interquartile range)","[5]; all subjects (n=695), over the first 6 months, whole blood, oral dosing",7.9 (5.9–10.1) ng/mL
same,"Trough concentration, median (interquartile range)","[5]; center 1, 6 month study period",9.5 (8.0–11.4) ng/mL
same,"Trough concentration, median (interquartile range)","[5]; center 2, 6 month study period",10.5 (7.4–13.0) ng/mL
same,"Trough concentration, median (interquartile range)","[5]; center 3, 6 month study period",7.9 (6.1–10.1) ng/mL
same,"Trough concentration, median (interquartile range)","[5]; center 4, 6 month study period",9.7 (7.5–12.2) ng/mL
same,"Trough concentration, median (interquartile range)","[5]; center 5, 6 month study period",8.9 (7.1–10.6) ng/mL
same,"Trough concentration, median (interquartile range)","[5]; center 6, 6 month study period",9.1 (7.0–11.3) ng/mL
same,"Trough concentration, median (interquartile range)","[5]; center 7, 6 month study period",6.6 (4.7–8.7) ng/mL
same,First trough concentration,"[5]; measured within 4 days after transplantation, in most subjects",< 5 ng/mL
same,Troughs achieved,"[5]; non-AA group, quickly achieved (Figure 1)",> 8 ng/mL
same,Subjects with first trough <8 ng/mL,[5]; non-African Americans,73.9%
same,"First trough concentration (week one posttransplant), median (interquartile range)","[5]; non-African Americans, daily dose 4.0 [4.0–6.0] mg/day",5.0 [3.1–8.2] ng/mL and 5.0 (3.1–8.2) ng/mL
same,"Trough concentration, median (interquartile range)",[5]; [7],8.3 (6.4–10.4) ng/mL
same,"Trough dose-normalized, median (interquartile range)",[5]; [7],131.4 (83.0–201.8) ng/ml per mg/kg/day
same,Median trough lower in AA than in non-AA recipients,"[5]; over the 6 month study period, AAs on 60% higher median daily dose",2.1 ng/mL
same,Fraction metabolized through CYP3A5,CYP3A5; hepatic enzymes from CYP3A5*1 allele carriers,60%
same,Intrinsic tacrolimus clearance of CYP3A5 enzyme relative to CYP3A4,CYP3A5; in vitro,twice
